Source: ChEMBL document CHEMBL4706538, “Novel pleuromutilin derivatives with substituted 6-methylpyrimidine: Design, synthesis and antibacterial evaluation” (2020)
In brackets after ≈: the same amount, converted by molar mass. Activity calls are given as the source filed them. The calls are words filed in the database; no cut-off is given here.

Tests used:
Staphylococcus aureus [1] = experiment: Antibacterial activity against Staphylococcus aureus ATCC 25923 measured after 18 to 24 hrs by microtiter dilution method; assay type: functional; details: time 18-24 hrs
Method in brief: (§1)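 Compounds were taken up in 25% DMSO at 64 μg/mL and serially diluted two-fold in water (11 dilutions). Log-phase bacteria grown in MHB were diluted to 10^5-10^6 CFU/mL and mixed 1:1 with the dilutions. Plates were incubated at 37 °C for 18-24 h. MIC was the lowest concentration giving no growth by OD492, averaged over three independent experiments.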

[2] = tested on: Staphylococcus epidermidis; experiment: Antibacterial activity against Staphylococcus epidermidis ATCC 51625 measured after 18 to 24 hrs by microtiter dilution method; assay type: functional; details: time 18-24 hrs; method in brief: as §1
Staphylococcus aureus [3] = experiment: Antibacterial activity against Staphylococcus aureus BNCC 337371 measured after 18 to 24 hrs by microtiter dilution method; assay type: functional; details: time 18-24 hrs; method in brief: as §1
[4] = tested on: Streptococcus dysgalactiae; experiment: Antibacterial activity against Streptococcus dysgalactiae measured after 18 to 24 hrs by microtiter dilution method; assay type: functional; details: time 18-24 hrs; method in brief: as §1
Streptococcus agalactiae = experiment: Antibacterial activity against Streptococcus agalactiae measured after 18 to 24 hrs by microtiter dilution method; assay type: functional; details: time 18-24 hrs; method in brief: as §1
Enterococcus faecalis = experiment: Antibacterial activity against Enterococcus faecalis measured after 18 to 24 hrs by microtiter dilution method; assay type: functional; details: time 18-24 hrs; method in brief: as §1
Pasteurella multocida = experiment: Antibacterial activity against Pasteurella multocida CVCC 1659 measured after 18 to 24 hrs by microtiter dilution method; assay type: functional; details: time 18-24 hrs; method in brief: as §1
Escherichia coli = experiment: Antibacterial activity against Escherichia coli CICC 10389 measured after 18 to 24 hrs by microtiter dilution method; assay type: functional; details: time 18-24 hrs; method in brief: as §1
Staphylococcus aureus [5] = experiment: Bacteriostatic activity against Staphylococcus aureus BNCC 337371 assessed as reduction in bacterial load incubated for 2 to 24 hrs prior to 10 fold dilution followed by replating on MH agar plate and measured after 24 hrs by time-kill assay; assay type: functional, organism-based; details: time 2-24 hrs
Method in brief: (§2)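 MRSA-337371 was grown in Mueller-Hinton broth at 37 °C for 6 h with shaking, then diluted to about 6×10^5 CFU/mL. It was exposed to 0.5, 1, 2 and 4× MIC. Samples taken at 0, 2, 4, 6, 8, 12 and 24 h were serially diluted 10-fold in 0.9% saline and plated on MH agar at 37 °C for 24 h. Colonies were counted as log10 CFU/mL, in triplicate.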

Staphylococcus aureus [6] = experiment: Bacteriostatic activity against Staphylococcus aureus BNCC 337371 assessed as reduction in bacterial load at 2 to 4 times MIC incubated for 8 hrs prior to 10 fold dilution followed by replating on MH agar plate and measured after 24 hrs by time-kill assay relative to control; assay type: functional; details: time 32 hrs; method in brief: as §2
Staphylococcus aureus [7] = experiment: Antibacterial activity against Staphylococcus aureus BNCC 337371 infected in ip dosed Kunming mouse assessed as increase in mouse survival measured after 7 days; assay type: functional; details: for ED50: BNCC 337371, ip, 168 h, time 7 day; for Activity: time 7.0 day
Method in brief: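 Neutropenic 6-8 week Kunming mice (cyclophosphamide 150 mg/kg ip for four days, then 100 mg/kg one day before inoculation) were infected ip with 0.5 mL MRSA-337371 at 10^8 CFU/mL. About 1 h later they were dosed ip at 5, 8, 15, 25 or 40 mg/kg in DMSO:Tween-80:water 0.5:0.5:9 (10 per group). Mice were observed twice daily, survival was read at day 7, and ED50 was calculated by the Bliss method.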

Staphylococcus aureus [8] = experiment: Antibacterial activity against Staphylococcus aureus BNCC 337371 infected in Kunming mouse assessed as bacterial load in lung at 20 to 40 mg/kg, ip measured after 2 days by colony counting method (reference value: 4.8 log10CFU/ml); assay type: functional; details: dose 20-40 mg/kg; time 2 day
Method in brief: (§3)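 Kunming mice (SPF, 6-8 weeks) were made neutropenic with ip cyclophosphamide, 150 mg/kg for four days and 100 mg/kg one day before infection. They were infected ip with 0.5 mL of MRSA-337371 at 10^8 CFU/mL. About 1 h later, compound was given ip in 0.5 mL vehicle (DMSO:Tween-80:water 0.5:0.5:9). After 2 d of treatment, lung, kidney and liver were weighed, homogenized in saline, diluted 10-fold, plated on MH agar at 37 °C for 24 h in triplicate, and expressed as CFU/g.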

Staphylococcus aureus [9] = experiment: Antibacterial activity against Staphylococcus aureus BNCC 337371 infected in Kunming mouse assessed as reduction in bacterial load in liver at 20 to 40 mg/kg, ip measured after 2 days by colony counting method; assay type: functional, organism-based; details: dose 20-40 mg/kg, time 2.0 day; method in brief: as §3
Staphylococcus aureus [10] = experiment: Antibacterial activity against Staphylococcus aureus BNCC 337371 infected in Kunming mouse assessed as reduction in infiltration of neutrophils cells at 20 to 40 mg/kg, ip measured after 2 days by H and E staining based light microscopic analysis; assay type: functional, organism-based; details: dose 20-40 mg/kg, time 2.0 day
Method in brief: (§4)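 In neutropenic Kunming mice infected ip with MRSA-337371 and treated ip, lungs were taken after 2 d of treatment. They were fixed in 10% buffered formalin, embedded in paraffin, cut into 4 μm sections, stained with H&E and examined by light microscopy against normal and untreated infected groups.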

Staphylococcus aureus [11] = experiment: Antibacterial activity against Staphylococcus aureus BNCC 337371 infected in Kunming mouse assessed as reduction in local congestion in lung at 20 to 40 mg/kg, ip measured after 2 days by H and E staining based light microscopic analysis; assay type: functional, organism-based; details: dose 20-40 mg/kg, time 2.0 day; method in brief: as §4
Staphylococcus aureus [12] = experiment: Antibacterial activity against Staphylococcus aureus BNCC 337371 infected in Kunming mouse assessed as reduction in bacterial load in lung at 20 to 40 mg/kg, ip measured after 2 days by colony counting method; assay type: functional, organism-based; details: dose 20-40 mg/kg, time 2.0 day; method in brief: as §3
Staphylococcus aureus [13] = experiment: Antibacterial activity against Staphylococcus aureus BNCC 337371 infected in Kunming mouse assessed as reduction in bacterial load in kidney at 20 to 40 mg/kg, ip measured after 2 days by colony counting method; assay type: functional, organism-based; details: dose 20-40 mg/kg, time 2.0 day; method in brief: as §3
Staphylococcus aureus [14] = experiment: Antibacterial activity against Staphylococcus aureus BNCC 337371 infected in Kunming mouse assessed as reduction in lung tissue damage at 20 to 40 mg/kg, ip measured after 2 days by H and E staining based light microscopic analysis; assay type: functional, organism-based; details: dose 20-40 mg/kg, time 2.0 day; method in brief: as §4
Staphylococcus aureus [15] = experiment: Antibacterial activity against Staphylococcus aureus BNCC 337371 infected in Kunming mouse assessed as reduction in inflammatory cell infiltration in pulmonary interstitium at 40 mg/kg, ip measured after 2 days by H and E staining based light microscopic analysis; assay type: functional, organism-based; details: time 2.0 day; method in brief: as §4
Staphylococcus aureus [16] = experiment: Antibacterial activity against Staphylococcus aureus BNCC 337371 infected in Kunming mouse assessed as thickening of alveolar septum and wall at 20 mg/kg, ip measured after 2 days by H and E staining based light microscopic analysis; assay type: functional, organism-based; details: time 2.0 day; method in brief: as §4

Question: With `C=C[C@]1(C)C[C@@H](OC(=O)CSCCN(CC)CC)[C@]2(C)[C@H](C)CC[C@]3(CCC(=O)[C@H]32)[C@@H](C)[C@@H]1O` [TIAMULIN] as the compound, how does the MIC (Staphylococcus aureus [1]) read?
Answer: The MIC was 0.82 µM (≈ 0.405 µg/mL).

Question: What about the MIC [2] of the same compound?
Answer: The MIC was 0.82 µM (≈ 0.405 µg/mL).

Question: What about the MIC (Staphylococcus aureus [3]) of the same compound?
Answer: Its MIC is 0.82 µM (≈ 0.405 µg/mL).

Question: What about the MIC [4] of the same compound?
Answer: Its MIC is 0.2 µM (≈ 0.0988 µg/mL).

Question: And the MIC (Streptococcus agalactiae)?
Answer: Its MIC is 0.2 µM (≈ 0.0988 µg/mL).

Question: And the MIC (Enterococcus faecalis)?
Answer: The MIC was 52.5 µM (≈ 25.9 µg/mL).

Question: And the MIC (Pasteurella multocida)?
Answer: Its MIC is 3.28 µM (≈ 1.62 µg/mL).

Question: And the MIC (Escherichia coli)?
Answer: Its MIC is 52.5 µM (≈ 25.9 µg/mL).

Question: And the Activity (Staphylococcus aureus [5])?
Answer: Its Activity is “Dose-dependent effect”.

Question: What about the “fold change (FC)” value (Staphylococcus aureus [6]) of the same compound?
Answer: Its value is 1.

Question: And the ED50 (Staphylococcus aureus [7])?
Answer: The ED50 was 25.9 mg/kg.

Question: And the Activity (Staphylococcus aureus [7])?
Answer: Its Activity is “Dose-dependent effect”.

Question: And the Activity (Staphylococcus aureus [8])?
Answer: Its Activity is 1.1 log10CFU/ml.

Question: What about the Activity (Staphylococcus aureus [9]) of the same compound?
Answer: Its Activity is “inactive”.

Question: And the Activity (Staphylococcus aureus [10])?
Answer: Its Activity is “Active”.

Question: What about the Activity (Staphylococcus aureus [11]) of the same compound?
Answer: The Activity was “Active”.

Question: Which results are given for `C=C[C@]1(C)C[C@@H](OC(=O)CSc2nc(C)cc(N3CCCC3)n2)[C@@]2(C)[C@H](C)CC[C@]3(CCC(=O)[C@H]32)[C@@H](C)[C@@H]1O`?
Answer: MIC (Staphylococcus aureus [1]): 0.06 µM (≈ 0.0333 µg/mL); MIC [2]: 0.11 µM (≈ 0.0611 µg/mL); MIC (Staphylococcus aureus [3]): 0.06 µM (≈ 0.0333 µg/mL); MIC [4]: 0.06 µM (≈ 0.0333 µg/mL); MIC (Streptococcus agalactiae): 0.06 µM (≈ 0.0333 µg/mL); MIC (Enterococcus faecalis): 14.4 µM (≈ 8.01 µg/mL); MIC (Pasteurella multocida): 14.4 µM (≈ 8.01 µg/mL); MIC (Escherichia coli): > 57.6 µM; Activity (Staphylococcus aureus [5]): Dose-dependent effect; fold change (FC) (Staphylococcus aureus [6]): >=2; ED50 (Staphylococcus aureus [7]): 18 mg/kg; Activity (Staphylococcus aureus [7]): Dose-dependent effect; Activity (Staphylococcus aureus [12]): Active; Activity (Staphylococcus aureus [13]): Active; Activity (Staphylococcus aureus [9]): inactive; Activity (Staphylococcus aureus [14]): Active; Activity (Staphylococcus aureus [15]): Active; Activity (Staphylococcus aureus [16]): Active
